What was measured:
HT-29 = assay: Cytotoxicity against human HT-29 cells by MTT assay; format: functional, cell-based
DLD-1 = assay: Cytotoxicity against human DLD1 cells by MTT assay; format: functional, cell-based
HL-60 [1] = assay: Inhibition of okadaic acid-induced TNFalpha production in human HL60 cells at 30 uM after 16 hrs by ELISA relative to control; format: functional; conditions: HL-60, 16 h, values are per cent of control
In short: (§1)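 HL-60 cells in RPMI 1640 with 10% fetal bovine serum, 2 mM L-glutamine and penicillin/streptomycin, 37 °C, 5% CO2. Exponential cells (5×10^5 cells/mL) given 50 nM okadaic acid plus compound (30 µM) for 16 h. Cell number and morphology checked microscopically. Supernatant TNF-α measured by human TNF-α ELISA, expressed as % of okadaic acid-only treatment (100%). At least three experiments, triplicate means.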

HL-60 [2] = assay: Enhancement of 12-O-tetradecanoylphorbol-13-acetate-induced TNFalpha production in human HL60 cell at 30 uM after 16 hrs by ELISA relative to control; format: functional
In short: as §1, with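 “co-treated with 10” for “given 50”, “TPA” for “okadaic acid”, “TPA-only” for “okadaic acid-only”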

ST486 = assay: Cytotoxicity against human ST486 cells by MTT assay; format: functional, cell-based
HL-60 [3] = assay: Cytotoxicity against human HL60 cells by MTT assay; format: functional, cell-based
HUVEC = assay: Cytotoxicity against HUVEC by MTT assay; format: cell-based; conditions: Homo sapiens

Row | Structure (SMILES) | IC50 (HT-29) [µM] | IC50 (DLD-1) [µM] | response, % of control at 30 µM (HL-60 [1]) [%] | Activity (HL-60 [2]) [%] | IC50 (ST486) [µM] | IC50 (HL-60 [3]) [µM] | IC50 (HUVEC) [µM]
1 | CN(C)CCN1C(=O)CCC(N2C(=O)c3ccccc3C2=O)C1=O (stereo unspecified) | > 50 | > 50 | 93 | 125 | > 50 | > 50 | > 50
2 | CN(C)CCN1C(=O)CCC(n2c(=O)c3cc4c(=O)n(C5CCC(=O)N(CCN(C)C)C5=O)c(=O)c4cc3c2=O)C1=O (stereo unspecified) | > 50 | > 50 | 77 | 138 | > 50 | > 50 | > 50
3 | CN(CCN1C(=O)CCC(N2C(=O)c3ccccc3C2=O)C1=O)CCN1C(=O)CCC(N2C(=O)c3ccccc3C2=O)C1=O (stereo unspecified) | > 50 | > 50 | 99 | 159 | > 50 | > 50 | > 50
4 | O=C1CCC(N2C(=O)c3cccc4cc([N+](=O)[O-])cc(c34)C2=O)C(=O)N1 (stereo unspecified) | > 50 | > 50 | 47 | 248 | > 50 | > 50 | > 50
5 | CN(C)CCN1C(=O)CCC(N2C(=O)c3cccc4cccc(c34)C2=O)C1=O (stereo unspecified) | > 50 | > 50 | 91 | 107 | > 50 | > 50 | > 50
6 | CN(C)CCN1C(=O)CCC(N2C(=O)c3cccc4cc([N+](=O)[O-])cc(c34)C2=O)C1=O (stereo unspecified) | > 50 | > 50 | 48 | 124 | > 50 | > 50 | > 50
7 | Nc1cc2c3c(cccc3c1)C(=O)N(C1CCC(=O)NC1=O)C2=O (stereo unspecified) | > 50 | > 50 | 46 | 138 | > 50 | > 50 | > 50
8 | NC(=O)CCC(C(=O)O)N1C(=O)c2cc3ccccc3cc2C1=O (stereo unspecified) | > 50 | > 50 | 60 | 258 | > 50 | > 50 | > 50
9 | NC(=O)CCC(C(=O)O)N1C(=O)c2ccc3ccccc3c2C1=O (stereo unspecified) | > 50 | > 50 | 111 | 146 | > 50 | > 50 | > 50
10 | CN(C)CCN1C(=O)CCC(N2C(=O)c3cccc4cc(N)cc(c34)C2=O)C1=O (stereo unspecified) | > 50 | > 50 | 47 | 132 | > 50 | > 50 | > 50
11 | CN(C)CCN1C(=O)CCC(N2C(=O)c3cc4ccccc4cc3C2=O)C1=O (stereo unspecified) | > 50 | > 50 | 50 | 149 | > 50 | > 50 | > 50
12 | CN(C)CCN1C(=O)CCC(N2C(=O)c3ccc4ccccc4c3C2=O)C1=O (stereo unspecified) | > 50 | > 50 | 59 | 105 | > 50 | > 50 | > 50
13 | O=C1CCC(N2C(=O)c3cc4ccccc4cc3C2=O)C(=O)N1 (stereo unspecified) | > 50 | > 50 | 138 | 166 | > 50 | > 50 | > 50
14 | O=C1CCC(N2C(=O)c3ccc4ccccc4c3C2=O)C(=O)N1 (stereo unspecified) | > 50 | > 50 | 78 | 161 | > 50 | > 50 | > 50
15 | O=C1CCC(N2C(=O)C(c3ccccc3)=C(c3ccccc3)C2=O)C(=O)N1 (stereo unspecified) | > 50 | > 50 | 47 | 147 | > 50 | > 50 | > 50
16 | NC(=O)CCC(C(=O)O)N1C(=O)C(c2ccccc2)=C(c2ccccc2)C1=O (stereo unspecified) | > 50 | > 50 | 66 | 146 | > 50 | > 50 | > 50
17 | O=C1CCC(n2c(=O)c3cc4c(=O)n(C5CCC(=O)NC5=O)c(=O)c4cc3c2=O)C(=O)N1 (stereo unspecified) | > 50 | > 50 | 34 | 294 | > 50 | > 50 | > 50
18 | CN(C)CCN1C(=O)CCC(N2C(=O)C(c3ccccc3)=C(c3ccccc3)C2=O)C1=O (stereo unspecified) | > 50 | > 50 | 6 | 672 | > 50 | > 50 | > 50
19 | NC(=O)CCC(C(=O)O)N1C(=O)c2cccc3cccc(c23)C1=O (stereo unspecified) | > 50 | > 50 | 55 | 116 | > 50 | > 50 | > 50
20 | NC(=O)CCC(C(=O)O)N1C(=O)c2cccc3cc([N+](=O)[O-])cc(c23)C1=O (stereo unspecified) | > 50 | > 50 | 51 | 86 | > 50 | > 50 | > 50
21 | NC(=O)CCC(C(=O)O)N1C(=O)c2cccc3cc(N)cc(c23)C1=O (stereo unspecified) | > 50 | > 50 | 49 | 140 | > 50 | > 50 | > 50
22 | O=C1CCC(N2C(=O)c3cccc4cccc(c34)C2=O)C(=O)N1 (stereo unspecified) | > 50 | > 50 | 49 | 158 | > 50 | > 50 | > 50
23 | O=C1CCC(N2C(=O)c3ccccc3C2=O)C(=O)N1 (stereo unspecified) [THALIDOMIDE] | > 50 | > 50 | 53 | 164 | > 50 | > 50 | > 50
